High-throughput results (PubChem)
Rin1 Abl inh: inhibitors of human Rin1-Abl protein interaction. hit rate 0.4% among 360,000. inhibition, % at 7.35 µM. P00519+Q13671. AID 588664. TR-FRET Rin1/Abl binding, biochemical; in the data active means inhibition above about 5%, passing the limit was not always enough
GRK2 aptamer HTS: blocks RNA aptamer binding to human GRK2; P25098; bead flow cytometry, FAM-aptamer displacement from GRK2; inhibition of aptamer binding, % at 10 µM; hit rate 0.59% among 330,000; AID 488847;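 active means inhibition of aptamer binding above 40%, roughly 3 SD of noise, on plates passing a quality check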;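 further: median bead fluorescence of bound FAM aptamer so fluorescent compounds give negative values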
SR-BI uptake up: activators of SR-BI mediated HDL lipid uptake; CHO ldlA[mSR-BI] cells, DiI-HDL uptake fluorescence, 3 h; 100 = double the neutral-control signal; hit rate 0.096% among 320,000; AID 504775; activation, % at 12.5 µM;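 active means mean replicate activation of at least 60% and every replicate at or above 60%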;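 further: 0% = median plate neutral-control signal and 100% = twice that signal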
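Test system: SR-BI-overexpressing, LDLR-lacking CHO cells; Medium: Ham's F12 with 0.5% BSA, HEPES 25 mM, pH 7.4; Schedule: 3 h, 37 °C; Technique: bottom-read fluorescence, 550/595 nm.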
SR-BI HDL uptake: inhibitors of mouse SR-BI mediated HDL lipid uptake; Q61009; ldlA[mSR-BI] CHO cells, DiI-HDL uptake fluorescence, 3 h; inhibition, % at 12.5 µM; hit rate 0.96% among 320,000;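 active means mean replicate inhibition of at least 70% and a set share of replicates each scoring 70 or more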;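 further: 0% = median of neutral control wells and 100% = median of positive control wells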
Rin1-Abl confirm: Rin1-Abl interaction inhibition confirmation | shares compounds with Rin1 Abl inh | TR-FRET Rin1-Abl binding, purified proteins | inhibition, % at 7.35 µM | hit rate 49% among 1,300 | AID 602124
GFP quench: GFP fluorescence interference artifact | shares compounds with Rin1 Abl inh | inhibitors/quenchers counterscreen | inhibition, % at 6.75 µM | hit rate 8.5% among 1,300;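 further: ABL1-eGFP fusion protein alone without its partner RIN1-SBP; 0% = protein with vehicle and 100% = wells lacking protein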
GFP quench dose: GFP fluorescence interference dose response; AID 602182; shares compounds with Rin1 Abl inh; IC50, µM; 230 tested, under 10 active; GFP fluorescence interference/quenching counterscreen; call rule not given here;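 further: ABL1-eGFP fusion protein alone without its RIN1 binding partner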
The depositor's hits bear a star; . = no result given; ! = repeats disagree. A selection: hits, their analogues and other compounds. The true share with any hit is near 1.9%. Unless noted, no stated cut-off is given here; in the data, active means inhibition above about 6.5%; inactive means the rest.

SMILES	Rin1 Abl inh	GRK2 aptamer HTS	SR-BI uptake up	SR-BI HDL uptake	Rin1-Abl confirm	GFP quench	others
O=C(N/N=C/c1c(O)n(CCc2ccc(F)cc2)c(=O)[nH]c1=O)c1ccccc1	1	0	.	.	.	.
CC(C)(C)c1cc([N+](=O)[O-])cc(C(C)(C)C)c1O	.	0	.	.	.	.
CCCCCn1c(=O)c(C(=O)Nc2ncccc2C)c(O)c2ccccc21	0	0	-18	18	.	.
COc1ccc(Cn2c(O)c(C=NCCN3CCOCC3)c(=O)[nH]c2=O)cc1	-2	4	20	-20	.	.
C=CCN1CCc2cccc3c2[C@H]1Cc1ccc(O)c(O)c1-3	8.5*	2	-12	12	7.1*	11*
C[C@@H]1CN([C@H](C)CO)C(=O)CCCn2cc(nn2)CO[C@H]1CN(C)C(=O)Oc1ccc2ccccc2c1	-3	.	.	.	.	.
NCCc1cc(O)c(O)cc1O	39*	.	9	-9	41*	8.7*
CCc1nnc(NC(=O)CCc2nc(C3=CCN(C)CC3)no2)s1	63*	0	3	-3	62*	2	GFP quench dose=>68
O=c1[nH]c2ccccc2n1C1CCN(C(c2ccnc3ccccc23)c2nnnn2-c2ccc3c(c2)OCCO3)CC1 (configuration not stated)	45*	.	.	.	32*	0	GFP quench dose=>67
CN(C)[C@@H]1C(=O)C(C(N)=O)=C(O)[C@@]2(O)C(=O)C3=C(O)c4c(O)cccc4[C@@](C)(O)[C@H]3[C@H](O)[C@@H]12	16*	57*!	-22	39	2	7
COc1ccc(C(c2nnnn2-c2ccc3c(c2)OCCO3)N2CCC(n3c(=O)[nH]c4ccccc43)CC2)cc1 (configuration not stated)	7	.	.	.	.	.
O=C(NN=Cc1ccc(N(CCCl)CCCl)cc1)c1cc(=O)[nH]c(=O)[nH]1	0	.	22	-22	.	.
C[C@]12CCC3C(C(=O)C[C@H]4C[C@@H](O)CC[C@]34C)C1CCC2=O (some centres not stated)	21*	0	12	-12	20*	-1	GFP quench dose=>68
COc1ccc(-n2nnnc2C(CCSC)N2CCC(n3c(=O)[nH]c4ccccc43)CC2)cc1 (configuration not stated)	13*	.	.	.	8.2*	-1
Cc1cnc(NC(=O)CN2CCCCC2)s1	-3	0	14	-14	.	.
COc1ccc2nc(NC(=O)CCc3nc(C4=CCN(C)CC4)no3)sc2c1	75*	2	-42	42	80*	-1	GFP quench dose=>68
C[C@]12CCC3[C@@H](CC[C@H]4C[C@@H](O)CC[C@]34C)C1CCC2=O (some centres not stated)	2	2	28	-28	.	.
O=C(NC1CCCCC1)Oc1cc2oc(=O)sc2cc1Cl	6.3*	4	.	.	-1	-2
